Calls of active or inactive are those of the source. The rule behind the calls is not given here.
Legend:
[1] = test system: MDA-MB-231; assay: Cytotoxicity against human MDA-MB-231 cells assessed as reduction in cell viability incubated for 72 hrs by MTT assay; format: functional, cell-based; settings: MDA-MB-231, 72 h
Outline: (§1)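 MTT viability assay. Cells kept in DMEM with 10% FBS at 37 °C and 5% CO2. Seeded at 5×10^3 cells per well and exposed to a range of compound concentrations from 20 mM DMSO stocks. IC50 is the mean of triplicate measurements.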

[2] = test system: SH-SY5Y; assay: Cytotoxicity against human SH-SY5Y cells assessed as reduction in cell viability incubated for 72 hrs by MTT assay; format: functional, cell-based; outline: as §1
[3] = test system: PC-3; assay: Cytotoxicity against human PC-3 cells assessed as reduction in cell viability incubated for 72 hrs by MTT assay; format: functional, cell-based; settings: PC-3, 72 h; outline: as §1
[4] = Solubility of compound in water; format: physicochemical; settings: buffer
[5] = test system: MDA-MB-231; assay: Induction of apoptosis in human MDA-MB-231 cells assessed as increase in caspase-3 cleavage at 1 to 4 uM incubated for 48 hrs by Western blot analysis; format: functional, cell-based; settings: dose 1-4 µM
Outline: (§2)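 MDA-MB-231 cells treated for 48 h at set concentrations. Cleaved PARP, cleaved caspase-3 and cleaved caspase-9 detected by Western blot and quantified by densitometry. Mean ± SEM, n = 3.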

[6] = test system: MDA-MB-231; assay: Induction of apoptosis in human MDA-MB-231 cells assessed as early apoptotic cells at 1 uM incubated for 48 hrs by annexin V-FITC and PI staining based flow cytometry analysis (reference value: 3.90 %); format: functional
[7] = test system: MDA-MB-231; assay: Induction of cell cycle arrest in human MDA-MB-231 cells assessed as G0/G1 phase accumulation at 2 uM incubated for 24 hrs by PI staining based flow cytometry analysis (reference value: 42.84 %); format: functional
[8] = test system: MDA-MB-231; assay: Induction of apoptosis in human MDA-MB-231 cells; format: functional, cell-based; settings: dose 1-4 µM
[9] = test system: MDA-MB-231; assay: Induction of apoptosis in human MDA-MB-231 cells assessed as increase in PARP cleavage at 1 to 4 uM incubated for 48 hrs by Western blot analysis; format: functional, cell-based; settings: dose 1-4 µM; outline: as §2
[10] = test system: MDA-MB-231; assay: Induction of cell cycle arrest in human MDA-MB-231 cells assessed as G0/G1 phase accumulation at 4 uM incubated for 24 hrs by PI staining based flow cytometry analysis (reference value: 42.84 %); format: functional
[11] = test system: MDA-MB-231; assay: Induction of apoptosis in human MDA-MB-231 cells assessed as late apoptotic cells at 2 uM incubated for 48 hrs by annexin V-FITC and PI staining based flow cytometry analysis (reference value: 2.52 %); format: functional
[12] = test system: MDA-MB-231; assay: Induction of apoptosis in human MDA-MB-231 cells assessed as early apoptotic cells at 2 uM incubated for 48 hrs by annexin V-FITC and PI staining based flow cytometry analysis (reference value: 3.90 %); format: functional
[13] = test system: MDA-MB-231; assay: Induction of cell cycle arrest in human MDA-MB-231 cells assessed as S phase accumulation at 2 uM incubated for 24 hrs by PI staining based flow cytometry analysis (reference value: 38.65 %); format: functional
[14] = test system: MDA-MB-231; assay: Induction of cell cycle arrest in human MDA-MB-231 cells assessed as S phase accumulation at 4 uM incubated for 24 hrs by PI staining based flow cytometry analysis (reference value: 38.65 %); format: functional
[15] = test system: MDA-MB-231; assay: Induction of apoptosis in human MDA-MB-231 cells assessed as late apoptotic cells at 1 uM incubated for 48 hrs by annexin V-FITC and PI staining based flow cytometry analysis (reference value: 2.52 %); format: functional
[16] = test system: MDA-MB-231; assay: Antiproliferative activity against human MDA-MB-231 cells assessed as reduction in cell growth incubated for 48 hrs; format: functional, cell-based; settings: dose 0.5-2 µM
[17] = test system: MDA-MB-231; assay: Induction of cell cycle arrest in human MDA-MB-231 cells assessed as G2/M phase accumulation at 5 uM incubated for 16 hrs by PI staining based flow cytometry analysis (reference value: 16.62 %)
[18] = test system: MDA-MB-231; assay: Induction of apoptosis in human MDA-MB-231 cells assessed as increase in caspase-9 cleavage at 1 to 4 uM incubated for 48 hrs by Western blot analysis; format: functional, cell-based; settings: dose 1-4 µM; outline: as §2
[19] = test system: MDA-MB-231; assay: Induction of apoptosis in human MDA-MB-231 cells assessed as necrotic cells at 1 uM incubated for 48 hrs by annexin V-FITC and PI staining based flow cytometry analysis (reference value: 3.08 %); format: functional
[20] = test system: MDA-MB-231; assay: Cytotoxicity against human MDA-MB-231 cells assessed as cell blebbing at >1 uM incubated for 48 hrs; format: functional, cell-based; settings: dose microM >1, time 48.0 hrs
[21] = test system: MDA-MB-231; assay: Induction of apoptosis in human MDA-MB-231 cells assessed as necrotic cells at 4 uM incubated for 48 hrs by annexin V-FITC and PI staining based flow cytometry analysis (reference value: 3.08 %); format: functional
[22] = test system: MDA-MB-231; assay: Induction of cell cycle arrest in human MDA-MB-231 cells assessed as G2/M phase accumulation at 1 uM incubated for 24 hrs by PI staining based flow cytometry analysis (reference value: 16.62 %); format: functional
[23] = target: Aurora kinase B (Homo sapiens, UniProt Q96GD4); assay: Inhibition of Aurora B (unknown origin) incubated for 1 hrs by HTRF assay
Chain of Aurora kinase B (Q96GD4 whole entry): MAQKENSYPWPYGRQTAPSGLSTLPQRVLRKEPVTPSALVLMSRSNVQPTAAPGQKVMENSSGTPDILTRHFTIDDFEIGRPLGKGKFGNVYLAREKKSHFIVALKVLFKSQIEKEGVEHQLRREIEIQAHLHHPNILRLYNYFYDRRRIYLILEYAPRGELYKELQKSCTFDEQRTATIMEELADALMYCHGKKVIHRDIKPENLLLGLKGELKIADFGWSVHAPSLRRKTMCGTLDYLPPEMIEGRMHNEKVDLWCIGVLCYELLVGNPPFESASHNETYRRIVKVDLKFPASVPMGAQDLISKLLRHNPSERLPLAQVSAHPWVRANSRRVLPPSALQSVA

[24] = test system: MDA-MB-231 (Homo sapiens); assay: Anticlonogenic activity against human MDA-MB-231 cells assessed as inhibition of colony formation at 0.5 to 2 uM incubated for 72 hrs followed by replacement of medium and measured after 10 days by crystal violet staining based visual analysis; settings: dose 0.5-2 µM
[25] = test system: MDA-MB-231; assay: Induction of apoptosis in human MDA-MB-231 cells assessed as late apoptotic cells at 4 uM incubated for 48 hrs by annexin V-FITC and PI staining based flow cytometry analysis (reference value: 2.52 %); format: functional
[26] = test system: MDA-MB-231; assay: Induction of cell cycle arrest in human MDA-MB-231 cells assessed as G2/M phase accumulation at 2 uM incubated for 24 hrs by PI staining based flow cytometry analysis (reference value: 16.62 %); format: functional
[27] = test system: MDA-MB-231; assay: Induction of cell cycle arrest in human MDA-MB-231 cells assessed as S phase accumulation at 1 uM incubated for 24 hrs by PI staining based flow cytometry analysis (reference value: 38.65 %); format: functional
[28] = target: T1, Aurora kinase A (Homo sapiens, UniProt O14965); assay: Inhibition of Aurora A (unknown origin) incubated for 1 hrs by HTRF assay
T1 sequence (O14965 whole entry): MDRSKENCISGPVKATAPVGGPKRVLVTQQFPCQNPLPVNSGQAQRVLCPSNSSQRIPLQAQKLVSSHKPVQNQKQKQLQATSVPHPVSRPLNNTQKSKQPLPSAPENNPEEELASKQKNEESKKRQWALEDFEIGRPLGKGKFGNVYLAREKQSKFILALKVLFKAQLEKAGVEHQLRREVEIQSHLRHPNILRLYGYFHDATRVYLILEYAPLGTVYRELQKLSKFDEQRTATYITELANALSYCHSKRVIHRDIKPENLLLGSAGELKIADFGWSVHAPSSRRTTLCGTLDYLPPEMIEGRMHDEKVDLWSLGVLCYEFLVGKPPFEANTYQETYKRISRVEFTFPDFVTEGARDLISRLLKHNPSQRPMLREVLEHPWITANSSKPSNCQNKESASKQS

[29] = test system: MDA-MB-231; assay: Induction of apoptosis in human MDA-MB-231 cells assessed as viable cells at 4 uM incubated for 48 hrs by annexin V-FITC and PI staining based flow cytometry analysis (reference value: 90.49 %); format: functional; settings: read-out: Activity
[30] = test system: MDA-MB-231; assay: Induction of apoptosis in human MDA-MB-231 cells assessed as early apoptotic cells at 4 uM incubated for 48 hrs by annexin V-FITC and PI staining based flow cytometry analysis (reference value: 3.90 %); format: functional
[31] = test system: MDA-MB-231; assay: Induction of cell cycle arrest in human MDA-MB-231 cells assessed as G0/G1 phase accumulation at 1 uM incubated for 24 hrs by PI staining based flow cytometry analysis (reference value: 42.84 %); format: functional
[32] = target: T2, Aurora kinase A (Homo sapiens) (UniProt O14965); assay: Inhibition of Aurora A in human MDA-MB-231 cells assessed as reduction in Histone H3 phosphorylation incubated for 24 hrs by Western blot analysis; format: cell-based; settings: dose 1-4 µM
T2 sequence (whole entry): T1 sequence (O14965 whole entry)
Outline: (§3)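 MDA-MB-231 cells exposed to DMSO or drug at set concentrations for 24 h. Western blot for phospho-Aurora A at Thr288 or phospho-histone H3 at Ser10, with total Aurora A, histone H3 and GAPDH antibodies also used. Bands quantified by densitometry.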

[33] = test system: MDA-MB-231; assay: Induction of cell cycle arrest in human MDA-MB-231 cells assessed as increase G2/M phase accumulation incubated for 24 hrs by PI staining based flow cytometry analysis; format: functional; settings: dose 1-4 µM
[34] = target: T2, Aurora kinase A (Homo sapiens); assay: Inhibition of Aurora A in human MDA-MB-231 cells assessed as reduction in Aurora Thr288 residue phosphorylation incubated for 24 hrs by Western blot analysis; format: cell-based; settings: dose 1-4 µM; outline: as §3
[35] = test system: MDA-MB-231; assay: Cytotoxicity against human MDA-MB-231 cells assessed as cell shrinkage at >1 uM incubated for 48 hrs; format: functional, cell-based; settings: dose microM >1, time 48.0 hrs
[36] = test system: MDA-MB-231; assay: Induction of apoptosis in human MDA-MB-231 cells assessed as necrotic cells at 2 uM incubated for 48 hrs by annexin V-FITC and PI staining based flow cytometry analysis (reference value: 3.08 %); format: functional
[37] = test system: MDA-MB-231; assay: Induction of apoptosis in human MDA-MB-231 cells assessed as viable cells at 2 uM incubated for 48 hrs by annexin V-FITC and PI staining based flow cytometry analysis (reference value: 90.49 %); format: functional; settings: read-out: Activity
[38] = test system: MDA-MB-231; assay: Induction of apoptosis in human MDA-MB-231 cells assessed as viable cells at 1 uM incubated for 48 hrs by annexin V-FITC and PI staining based flow cytometry analysis (reference value: 90.49 %); format: functional; settings: read-out: Activity

## CCC(=O)Nc1nc2ccc(-c3ccc4ncn(CCCN5CCOCC5)c(=O)c4c3)cc2[nH]1
[1]
  IC50: 1.22 µM
[2]
  IC50: 1.68 µM
[3]
  IC50: 3.21 µM

## COC(=O)Nc1nc2ccc(-c3ccc4ncn(CCN5CCOCC5)c(=O)c4c3)cc2[nH]1
[1]
  IC50: > 20 µM
[4]
  solubility: Soluble
[2]
  IC50: > 20 µM
[3]
  IC50: > 20 µM

## CCC(=O)Nc1nc2ccc(-c3ccc4ncn(CCN5CCCCC5)c(=O)c4c3)cc2[nH]1
[1]
  IC50: 1.23 µM
[2]
  IC50: 4.02 µM
[3]
  IC50: 6.57 µM

## O=C(Nc1nc2ccc(-c3ccc4ncn(CCN5CCOCC5)c(=O)c4c3)cc2[nH]1)N1CCOCC1
[1]
  IC50: > 20 µM
[2]
  IC50: > 20 µM
[3]
  IC50: > 20 µM

## CCC(=O)Nc1nc2ccc(-c3ccc4nc(CN5CCN(C(=O)CC)CC5)n(C)c(=O)c4c3)cc2[nH]1
[1]
  IC50: > 20 µM
[2]
  IC50: 5.49 µM
[3]
  IC50: > 20 µM

## CCC(=O)Nc1nc2ccc(-c3ccc4ncn(CCN5CCOCC5)c(=O)c4c3)cc2[nH]1
[5]
  Activity: Active
[1]
  IC50: 0.38 µM
[6]
  Activity: 4.27%
[7]
  Activity: 28.68%
[8]
  Activity: Dose-dependent effect
[9]
  Activity: Active
[10]
  Activity: 5.59%
[11]
  Activity: 8.25%
[12]
  Activity: 11.61%
[13]
  Activity: 25.43%
[14]
  Activity: 6.99%
[15]
  Activity: 2.71%
[16]
  Activity: Dose-dependent effect
[17]
  Activity: 76.19%
[18]
  Activity: Active
[19]
  Activity: 4.02%
[20]
  Activity: Active
[21]
  Activity: 15.91%
[22]
  Activity: 21.84%
[23]
  IC50: 0.273 µM
[24]
  Activity: Active
[25]
  Activity: 15.41%
[26]
  Activity: 39.38%
[27]
  Activity: 38.28%
[28]
  IC50: 0.0219 µM
[29]
  viability at 4 µM: 53.4%
[30]
  Activity: 15.33%
[2]
  IC50: 0.77 µM
[31]
  Activity: 36.36%
[3]
  IC50: 1.09 µM
[32]
  inhibition: Dose-dependent effect
[33]
  Activity: Dose-dependent effect
[34]
  inhibition: Dose-dependent effect
[35]
  Activity: Active
[36]
  Activity: 11.9%
[37]
  viability at 2 µM: 68.2%
[38]
  viability at 1 µM: 89%

## CCCCC(=O)Nc1nc2ccc(-c3ccc4ncn(CCN5CCOCC5)c(=O)c4c3)cc2[nH]1
[1]
  IC50: 3.85 µM
[2]
  IC50: 4.19 µM
[3]
  IC50: 6.54 µM

## CCC(=O)Nc1nc2ccc(-c3ccc4ncn(C)c(=O)c4c3)cc2[nH]1
[1]
  IC50: 13.5 µM
[2]
  IC50: 18.1 µM
[3]
  IC50: > 20 µM

## Cc1cc(Nc2cc(N3CCN(C)CC3)nc(/C=C/c3ccccc3)n2)n[nH]1 [ENMD-2076]
[1]
  IC50: 0.48 µM
[3]
  IC50: 0.67 µM

## CCC(=O)Nc1nc2ccc(-c3ccc4nc(CN5CCOCC5)n(C)c(=O)c4c3)cc2[nH]1
[1]
  IC50: 0.94 µM
[2]
  IC50: 1.08 µM
[3]
  IC50: 1.65 µM
